# Assay results as given in paper PMC2199097 (The Journal of Experimental Medicine, 1997).
# Tested on: CXCR4
# Experiment: Ca2+ mobilization assay in SupT1 cells
# Format: cell-based, human
# Settings: SupT1 cells expressing CXCR4, Fura-2, 500 ng/ml SDF-1α, without ALX40-4C
# How it was run: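 SupT1 cells were loaded with 2.5 μM Fura-2/AM for 1 h at 37°C in the dark, allowed to efflux 15 min in PBS, then resuspended at 2 × 10⁶ cells/ml in Dulbecco's PBS with calcium and magnesium. Test compound (10–50 μM) was added, and SDF-1α (500 ng/ml) followed ∼90 s later. The Ca²⁺ signal was read on a luminescence spectrometer.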
substance,measurement,value
SDF-1α: the chemokine stromal-derived factor (SDF)-1α (Peprotech),Ca2+ mobilization response to SDF-1α,normally respond to SDF-1α
